Screening data: PubChem, several laboratories
The sample as a whole holds a higher share of hits than the screen did.
ROMK primary = human ROMK K+ channel modulation, primary screen | P48048 | Tet-inducible ROMK, thallium flux fluorescence; actives lie on both sides | B-score at 10 µM | 130,000 compounds, 2% hits | AID 1918;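 active = signal ratio slope over the read window, or its plate-corrected B-score, at least 3 SD from the plate mean, either direction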;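 note: B-score of the F/F0 ratio slope over 7 to 12 s after thallium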
Target sequence (P48048 whole entry, looked up): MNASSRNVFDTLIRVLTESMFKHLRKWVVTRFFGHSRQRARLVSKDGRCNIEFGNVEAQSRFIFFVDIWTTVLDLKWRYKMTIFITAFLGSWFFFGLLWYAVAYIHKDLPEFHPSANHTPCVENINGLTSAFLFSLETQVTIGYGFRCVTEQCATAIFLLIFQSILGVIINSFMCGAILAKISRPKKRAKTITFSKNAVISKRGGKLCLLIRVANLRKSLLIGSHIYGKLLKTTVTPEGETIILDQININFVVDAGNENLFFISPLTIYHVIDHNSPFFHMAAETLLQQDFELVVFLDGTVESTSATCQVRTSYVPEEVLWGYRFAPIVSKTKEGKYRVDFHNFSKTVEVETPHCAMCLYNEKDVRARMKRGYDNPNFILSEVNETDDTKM
Biofilm kill mix = mixture kills Candida albicans biofilm cells; inhibition, % at 7.6 µM; AID 1242; C. albicans biofilm persisters + clotrimazole, fluorescence viability; primary screen in compound mixtures of four per well; 120,000 compounds, 0.02% hits;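 active = inhibition above 30.3% in the primary screen of four-compound pools, then above 30% when the compound was retested; inconclusive = passed the primary limit but could not be retested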;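 note: compounds exposed to preformed 24 h biofilms for 48 h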
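Assay system: C. albicans biofilms / Medium: RPMI/MOPS medium, pH 7.0 / Schedule: biofilm formation 24 h, compound exposure 48 h, 37 °C / Measured by: Alamar Blue fluorescence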
ROMK retest = human ROMK channel modulation, retest confirmation. shares compounds with ROMK primary. ROMK thallium flux, fluorescence ratio; stronger effect = lower value. normalized thallium flux (F/F0 slope) at 10 µM. 3,000 compounds, 54% hits. AID 1917;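 active = Flux at 10 µM at least 3 SD below or above vehicle control mean in one or both replicates; inconclusive = no clear call, values can overlap the other calls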
Numbers stand for hits; n = inactive; u = inconclusive; x = no result given.

SMILES	ROMK primary	Biofilm kill mix	ROMK retest
O=C(CCC(=O)c1cccs1)OCc1nnc(-c2ccccc2)o1	n	x	x
COc1ccc2nc(Nc3ccccc3OC)sc2c1	n	n	x
O=C(Cc1ccccc1)Nc1ccc(N2CCCCC2)cc1	n	n	x
COc1ccc2[nH]c(-c3cccc(F)c3)cc(=O)c2c1	4	n	n
N#C/C(=C\C1CC=CCC1)c1nc2ccccc2[nH]1 (stereo unspecified)	-7	x	0.045
CC(C)CCn1c(-c2nonc2N)nc2ccccc21	x	n	x
CN(C)c1ccc(NC(=O)N2CCOCC2)cc1	n	n	x
COc1ccc(C(=O)NN)cc1	x	n	x
COc1ccccc1C(=O)Nc1ccc2c(c1)nc(CCNC(C)=O)n2C	n	x	x
Cc1cccn2c(=O)c3cc(C(=O)NC4CCCC4)c(=N)n(C4CCCC4)c3nc12	-2.6	x	u
CCOc1ccc(CSC(=N)N)cc1Cl	x	n	x
COc1ccc(NC(=O)C(c2ccccc2)N2CCN(c3ccccn3)CC2)cc1Cl (stereo unspecified)	n	n	x
Cc1ccccc1-c1ccc(/C=C2/SC(N3CCOCC3)=NC2=O)o1	x	n	x
COc1ccc(C2(O)CCN(C(=O)Cc3cccnc3)CC2)cc1	n	x	x
Cc1cc2c(NS(=O)(=O)c3ccc(F)cc3)cccc2nn1	x	n	x
CCOC(=O)C1CCN(C(=O)COc2ccc([N+](=O)[O-])cc2)CC1	n	n	x
CCOC(=O)C1=C(C)NC(SC)=C(C#N)C1CC(C)C (stereo unspecified)	2.5	n	n
O=c1cc(O)c2sc3nc(-c4ccccc4)cc(C(F)(F)F)c3c2[nH]1	x	n	x
Cc1ccc(C(=O)NC(=S)Nc2ccc3[nH]c(=O)[nH]c3c2)cc1	n	n	x
c1ccc(N2CCN(c3nnnn3-c3ccccc3)CC2)cc1	n	x	x
C=CCN1C(=O)/C(=C\c2ccc(Cl)cc2)N=C1SCC(=O)NCCC	n	x	x
Cc1ccc2c(c1)C(=O)CC(O)(C(F)F)O2 (stereo unspecified)	x	n	n
O=C(C[n+]1cc(-c2ccccc2)n2c1CCC2)Nc1nc(-c2ccccc2)cs1	n	n	x
COc1cccc(CN2CCN(Cc3cc(OC)c(OC)cc3[N+](=O)[O-])CC2)c1	n	x	x
CCNCc1cc(Cl)c(OCc2ccccc2)c(OCC)c1	x	n	x
SMILES	ROMK primary	Biofilm kill mix	ROMK retest
N#C/C(=C\c1cccc([N+](=O)[O-])c1)c1ccccn1	-3.6	n	0.046
CCOc1cc(CNc2ccc(N3CCCC3)cc2)cc(Cl)c1OC	n	n	x
O=C(CNC(=O)c1cccs1)N/N=C/c1c[nH]c2ccccc12	n	n	x
O/N=C1\CCCc2oc3c(c21)CCCC3	x	x	0.064
CN1C(=O)N(C)c2ccc(C=O)c3cccc1c23	-3.4	n	0.068
O=C(N/N=C/c1ccccc1C(=O)O)c1ccccc1Br	n	n	x
O=C(Cc1nc2ccccc2[nH]1)c1cccc([N+](=O)[O-])c1	x	n	u
COc1ccc(OC)c(C(=O)c2coc3ccc(OCC(=O)O)cc23)c1	2.81	x	n
COc1ccc2c(c1)c1nc3ccccc3nc1n2Cc1ccc(OC(C)C)c(OC)c1	-3.4	n	0.057
O=C(NC1CCCC1)C(c1ccccn1)N(C(=O)c1csnn1)C1CCCCC1 (stereo unspecified)	x	n	x
Cc1ccc(CNc2cc(-c3nn4c(C)nnc4s3)ccc2C)s1	n	x	x
CCc1ccc(N/C(N)=N/c2nc(CSc3ncccn3)cc(=O)[nH]2)cc1	n	n	x
CCOc1cc(/C=C2\NC(=S)N(c3c(C)n(C)n(-c4ccccc4)c3=O)C2=O)ccc1O	x	n	x
O=C(CNC(=O)c1cccs1)N/N=C/c1ccco1	3.4	n	0.067
CCN1C(=O)c2cccc3c(S(=O)(=O)Nc4ccncc4)ccc1c23	2.3	x	n
COCc1nnc(NC(=O)CCCOc2ccccc2)s1	n	x	x
N#CCCN(CCC#N)C(=S)NC1CC2C=CC1C2 (stereo unspecified)	x	n	x
Cc1ccc(CNC(=O)COC(=O)c2cncc(Br)c2)cc1	n	n	x
COC(=O)C1CCN(C(=O)CSc2ccccc2)CC1	n	n	n
C=CCn1c(=O)/c(=C/c2ccc(O)cc2)s/c1=C(/C#N)c1nnc2n1CCCCC2	-1.1	x	0.053
Cc1c(N=C2N=C(NC(=O)Nc3ccc(Cl)cc3)c3ccccc32)c(=O)n(-c2ccccc2)n1C	-3.86	n	0.0598
Cc1cc(S(=O)(=O)Nc2ccc(C(=O)N3CCN(C(=O)c4ccco4)CC3)cc2)ccc1F	n	x	x
CCOC(=O)c1cnn(Cc2ccccc2)c1N	n	n	x
OC(COCc1ccc(Cl)cc1)CN1CCN(CC(O)COCc2ccc(Cl)cc2)CC1 (stereo unspecified)	-2.98	x	0.0536
Cc1ccc(C2=NN(C(=O)CCC(=O)O)C(c3cccs3)C2)cc1 (stereo unspecified)	n	n	x
SMILES	ROMK primary	Biofilm kill mix	ROMK retest
COc1cc(S(=O)(=O)Nc2ccccn2)ccc1F	n	x	x
COc1ccccc1CN1C[C@@H]2C[C@@H](c3ccc(Cl)cc3)N3CCC[C@@]23C1=O	n	n	x
CCN(CC)S(=O)(=O)c1ccc(N2CCOCC2)c(NC(=O)c2cccc3ccccc23)c1	x	n	x
CC(=O)/C(=N/Nc1ccccc1)Sc1nnc(CCc2ccccc2)n1-c1ccccc1	n	n	x
Oc1ccc(-c2n[nH]c(C(F)(F)F)c2-c2ccccc2)c(O)c1	x	n	x
C/C(=N\NC(=O)COc1ccccc1[N+](=O)[O-])c1cccs1	1.4	n	n
O=C(Nc1ccccc1C(=O)NCC1CCCO1)c1ccco1 (stereo unspecified)	n	x	x
COc1cccc(-c2nn(C)c3sc(C(=O)NCc4ccccn4)cc23)c1	x	x	n
CCOc1ccc2nc3ccc4[nH]onc4c3c2c1	n	x	x
CCCCn1c(SCC(=O)c2ccc(OC)cc2OC)nc2cc(S(N)(=O)=O)ccc21	n	x	x
Cc1cccc(NS(=O)(=O)c2cccc3nonc23)c1	n	n	x
O=C1C(Nc2ccc(O)cc2)=C/C(=N/S(=O)(=O)c2cccs2)c2ccccc21	n	n	x
COc1ccc(CC(=O)Nc2nc(-c3cccnc3)cs2)cc1	x	n	x
CSc1nc(C)cc(-n2ccc(=O)[nH]c2=O)n1	n	x	x
COc1cccc(C(=O)C2CCCN(C(=O)c3cccc(C#CC(C)(C)O)c3)C2)c1 (stereo unspecified)	1.7	n	n
O=c1c2ccccc2c(C=NC2CCS(=O)(=O)C2)c(O)n1-c1ccccc1 (stereo unspecified)	n	x	x
CCCCn1c(N)c(NCCC(C)C)c(=O)[nH]c1=O	n	n	x
